Compound activity as filed in PubChem.
ERa coact pot: enhances coactivator binding to human estrogen receptor alpha. AID 639. coactivator binding (% of control), % at 25.6 µM. P03372. TR-FRET ERalpha-LBD/SRC-Cy5 coactivator binding, 2 h; 100 = basal binding, no effect. 1.3% of 86,000 active; in the data active = activity above about 200%;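 also: binding measured in presence of low estradiol as agonist stimulus; 0% = peptide alone without receptor and 100% = receptor with peptide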
ERa coact inh: blocks coactivator binding to human estrogen receptor alpha; AID 629; inhibition, % at 25.6 µM; 1.7% of 86,000 active; P03372; TR-FRET ER-alpha LBD / SRC-1 peptide, estradiol-bound; in the data active = inhibition above about 50%;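 also: 0% = receptor plus peptide control and 100% = peptide only without receptor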
HUVEC inhibit: inhibitors of human endothelial cell proliferation. 1.1% of 86,000 active. AID 648. HUVEC proliferation, CellTiter-Glo luminescence, 72 h; active compounds read low. viability, % at 10 µM (by protocol);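 active = viability at or below 30%; inactive = viability above 30%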;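 also: 100% = median luminescence of DMSO-only cell control wells on each plate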
Lung fibro prol: blocks proliferation of human lung fibroblasts; LL 47 human lung fibroblast viability, ATP luminescence; active compounds read low; viability, % at 10 µM; 1.1% of 85,000 active; AID 719;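 active = viability at or below 50% in the single dose screen; inactive = viability above 50%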;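 also: compound exposure lasted 72 h before the ATP readout; 100% = median luminescence of untreated cell-only wells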
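Material: human lung fibroblast line LL 47, low passage; Evaluation: viability percentage against median untreated-cell control; Buffer or medium: 15% FBS in IMEM; Incubation: 72 h compound exposure at 37 °C after overnight plating; Dosing: 0.1% DMSO in all compound wells; Measured by: CellTiter-Glo luminescence.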
ERb coact inh: blocks coactivator binding to human estrogen receptor beta; Q92731; TR-FRET ER-beta LBD / SRC1-Cy5 peptide binding; receptor agonist-loaded with 1 µM estradiol; inhibition, % at 25.6 µM; 1.3% of 86,000 active; AID 633;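 active = compounds whose percent inhibition of the receptor-coactivator binding signal exceeds about 50% in the single-dose screen, limit read from the data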;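 also: 0% = receptor plus peptide wells without compound and 100% = peptide-only wells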
Target sequence (Q92731 whole entry, looked up, the tested form may be a part): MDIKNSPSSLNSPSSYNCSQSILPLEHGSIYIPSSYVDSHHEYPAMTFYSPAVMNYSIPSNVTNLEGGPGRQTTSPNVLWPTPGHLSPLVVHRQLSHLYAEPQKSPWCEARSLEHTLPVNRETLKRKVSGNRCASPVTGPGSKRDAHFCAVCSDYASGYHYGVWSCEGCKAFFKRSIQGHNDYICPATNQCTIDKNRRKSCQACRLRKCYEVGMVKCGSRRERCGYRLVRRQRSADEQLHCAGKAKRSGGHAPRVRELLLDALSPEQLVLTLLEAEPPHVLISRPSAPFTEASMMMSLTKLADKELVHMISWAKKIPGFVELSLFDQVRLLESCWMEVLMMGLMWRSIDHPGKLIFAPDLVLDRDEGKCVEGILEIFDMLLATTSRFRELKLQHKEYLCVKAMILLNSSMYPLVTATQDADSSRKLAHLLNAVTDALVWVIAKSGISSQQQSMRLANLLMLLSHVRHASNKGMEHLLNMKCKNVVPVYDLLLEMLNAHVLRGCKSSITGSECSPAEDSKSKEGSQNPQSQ
H69AR growth 86K: blocks growth of human H69AR lung tumor cells; H69AR lung tumor viability, ATP luminescence, 72 h; active compounds read low; viability, % at 10 µM; 6% of 85,000 active;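 active = viability at or below 40%; inactive = viability above 40%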;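 also: multidrug resistant small cell line overexpressing MRP-1 efflux transporter; 100% = mean luminescence of untreated control wells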
Starred values were filed as active, the others as inactive; x = not tested or not shown; [ ] = another dose, or the depositor's remark. This is a sample that favours compounds with a hit; in the whole collection about 9.2% have one here.

SMILES	ERa coact pot	ERa coact inh	HUVEC inhibit	Lung fibro prol	ERb coact inh	H69AR growth 86K
CCOC(=O)C1=C(C)NC(SCC(=O)Nc2cc(C)on2)=C(C#N)C1c1cccs1 (configuration not stated)	99	-2	73	88	-13	63
COC(=O)C(C(=O)OC)C(C)C(C(=O)OC)C(=O)OC	96	-3	86	99	-6	97
O=C(CSc1ncnc2c1oc1ccccc12)Nc1ccccc1F	406*[fluorescence artefact?]	47	102	108	55*[fluorescence artefact?]	97
Cn1nnnc1SCC(=O)Nc1nc(-c2ccccc2)c(-c2ccccc2)o1	391*	-36	60	89	-27	88
CCOC(=O)c1sc(SCC(=O)Nc2ccc(N(C)C)cc2)nc1N	103	-42	81	36*	-29	58
CCC(=O)c1ccc(OC(=O)c2ccc(Br)o2)cc1	124	3	112	106	-1	96
Cc1noc(C(=O)N2CC3(C)CC2CC(C)(C)C3)c1Cl (configuration not stated)	96	5	96	93	-8	99
CCOc1ncccc1C(=O)OCc1cc(=O)n2c(n1)sc1ccccc12	115	84*[fluorescence artefact?]	107	103	56*[fluorescence artefact?]	99
C=CCn1c(SCc2c(C)noc2C)nc2sc3c(c2c1=O)CCCC3	73	12	55	89	7	28*
Cc1cc(C)c2nc(SC(C)C#N)cc(C)c2c1 (configuration not stated)	179	-3	93	96	-10	31*
N#Cc1c(SCc2cccc(Cl)c2)sc(C(=O)c2ccccc2)c1N	73	-3	94	83	11	57
N#CC1=C(N)SC2(CCCCC2)SC1c1ccccc1 (configuration not stated)	101	-6	97	104	-6	92
COc1cccc(C=Nc2cccnc2)c1O	98	0	103	98	-8	108
CC(C)c1nc(SCC(=O)N2CCCc3ccccc32)c2c(=O)n(C)c(=O)n(C)c2n1	82	-7	57	84	-12	14*
CCOC(=O)c1c(-c2ccccc2)nnn1-c1nc(OCC)nc(N2CCCCC2)n1	77	8	83	88	10	47
COc1ccc(-c2nnc(SCc3nnc(-c4ccc(Cl)cc4)o3)n2-c2ccccc2)cc1	84	5	94	99	31	89
COc1ccc(C2=CC(c3ccc(Cl)cc3)n3cnnc3N2)cc1OC (configuration not stated)	114	-66	97	89	-10	90
CSCC[C@H](NC(=O)CCNC(C)=O)c1nc2ccccc2[nH]1	91	3	92	96	7	93
Cc1ccc(CNC(=O)c2oc3ccc(S(=O)(=O)N4CCOCC4)cc3c2C)cc1	95	-1	85	97	9	31*
CCC(=O)N1CCc2cc(S(=O)(=O)NCCCN(CC)Cc3ccccc3)ccc21	93	-9	92	89	-3	89
CCOc1ccc(Br)cc1C1NC(=O)c2c(sc3c2CCN(C)C3)N1 (configuration not stated)	79	-11	78	88	-5	39*
O=C(OCc1ccccc1)C1=[N+]([O-])OC(C(=O)OCc2ccccc2)C1c1c[nH]c2ccccc12 (configuration not stated)	101	-8	81	88	-3	5.6*
Cc1ccc(-c2nn(CC(=O)Nc3ccc4c(c3)nc3n4CCOC3)c(=O)c3ccccc23)cc1	165	67*[fluorescence artefact?]	50	96	54*[fluorescence artefact?]	89
Cc1nc2ncnn2c(N2CCN(C(=O)Cc3cccs3)CC2)c1C	27	90*[fluorescence artefact?]	111	102	85*[fluorescence artefact?]	101
CC1CN=C(N(C(=O)Nc2ccccc2)c2ccc(F)cc2)S1 (configuration not stated)	111	-7	80	95	-5	89
Nc1cc(-c2nn[nH]n2)ccc1F	59	43	90	97	60*[fluorescence artefact?]	97
O=C(Nc1nc(-c2cccs2)cs1)c1cccc(S(=O)(=O)N2CCCCCC2)c1	189	-11	76	85	-1	52
COc1ccc(CN2C(=O)c3cccnc3C2O)cc1 (configuration not stated)	394*[fluorescence artefact?]	-5	109	102	8	101
